Screening results as filed in PubChem BioAssay.
Rows were chosen to be rich in hits. Some 1.8% of all compounds tested hit in one or more screens of this group.
M5 PAM: potentiates acetylcholine response at human M5 receptor. CHO-K1 hM5, Fluo-8 calcium, ACh EC20 PAM; 0% = ACh EC20, 100% = ACh EC100. activation, % at 3 µM. hit rate 0.3% among 360,000. AID 624038;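 active means activation above the run cutoff, the mean activation of all test compounds plus 3 SD, cut at about 18% in these data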
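Assay system: CHO-K1 hM5 cells. Also added: acetylcholine at EC20 concentration, added after compound. Dosing: 3 µM, single dose. Times: compound preincubation 140 s before EC20 acetylcholine addition. Signal: Fluo-8 calcium fluorescence. Measure: % activation relative to EC20 and EC100 ACh responses. Repeats: singlicate, one well per test compound.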
M4 PAM: CHRM4 positive allosteric modulation | activation, % at 3 µM | hit rate 0.4% among 360,000 | P08173 | CHO-K1 hM4/Gqi5, Fluo-8 calcium fluorescence, ACh EC20; 0% = ACh EC20, 100% = maximal ACh;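 active means activation above its plate's cutoff, the mean activation of sample wells plus 3 SD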
Target sequence (P08173 whole entry, looked up): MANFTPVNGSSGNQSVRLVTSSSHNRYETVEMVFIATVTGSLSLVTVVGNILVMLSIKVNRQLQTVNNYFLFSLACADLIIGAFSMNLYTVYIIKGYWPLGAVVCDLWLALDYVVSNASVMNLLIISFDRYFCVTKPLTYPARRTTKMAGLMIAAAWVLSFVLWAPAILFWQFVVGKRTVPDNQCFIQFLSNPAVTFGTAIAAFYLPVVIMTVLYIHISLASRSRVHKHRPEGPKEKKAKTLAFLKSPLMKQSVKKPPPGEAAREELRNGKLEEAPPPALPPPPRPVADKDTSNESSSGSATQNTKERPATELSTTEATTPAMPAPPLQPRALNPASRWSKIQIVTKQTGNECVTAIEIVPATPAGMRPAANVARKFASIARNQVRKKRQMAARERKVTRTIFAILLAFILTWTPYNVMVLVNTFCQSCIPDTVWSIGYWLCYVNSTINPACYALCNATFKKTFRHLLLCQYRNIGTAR
CHRM4 antagonist: antagonists of human muscarinic M4 receptor (CHRM4) | CHO-hM4 cells, ACh EC80, Fluo-8 calcium fluorescence | inhibition, % at 3 µM | hit rate 0.73% among 360,000;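 active means inhibition above its plate's cutoff, the mean inhibition of sample wells plus 3 SD, cut at about 27% in these data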;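 further: 0% = acetylcholine EC80 with DMSO and 100% = DMSO without agonist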
M5 antag: antagonists of human muscarinic M5 receptor (CHRM5); CHO-hM5 cells, Fluo-8 calcium fluorescence, ACh EC80; inhibition, % at 3 µM; hit rate 0.59% among 360,000;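 active means inhibition above a per-plate cutoff, the mean of that plate's test compounds plus 3 SD, cut at about 27% in these data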;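 further: 0% = acetylcholine EC80 with DMSO and 100% = DMSO without agonist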
M5 ag: agonists of human muscarinic M5 receptor (CHRM5) | AID 624037 | CHO-K1 hM5 cells, Fluo-8 calcium fluorescence; 0% DMSO wells, 100% maximal acetylcholine response | activation, % at 3 µM | hit rate 0.19% among 360,000;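 active means activation above the run's mean over test compounds plus 3 SD, cut at about 23% in these data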;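 further: signal is peak over basal fluorescence ratio across the kinetic read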
CHRM4 agonist: agonists of human muscarinic M4 receptor (CHRM4); activation, % at 3 µM; CHO-K1 hM4/Gqi5, Fluo-8 calcium fluorescence; vehicle 0%, full acetylcholine response 100%; AID 624127; P08173; hit rate 0.14% among 360,000;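 active means activation above the run mean over all test wells plus 3 SD, cut at about 32% in these data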;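 further: peak over basal fluorescence ratio per well then scaled between controls; 0% = DMSO wells and 100% = acetylcholine at EC100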
* marks the source's active call; other numbers are inactive results.

Results for Oc1c(N=Nc2ccccn2)ccc2ccccc12 ?
M5 PAM: -14.0; M4 PAM: -0.2; CHRM4 antagonist: 34.6*; M5 antag: 33.2*; M5 ag: -7.1; CHRM4 agonist: 0.6

What do the screens show for `O=C1c2cccc3c(O)ccc(c23)C(=O)N1Cc1ccco1`?
M5 PAM: -12.7; M4 PAM: -20.4; CHRM4 antagonist: 27.9*; M5 antag: 22.5; M5 ag: 26.1*; CHRM4 agonist: 99.1*

Results for O=C(CC(NC(=O)OCc1ccccc1)C(=O)OCc1ccccc1)OCc1ccccc1 (stereo unspecified) ?
M5 PAM: -9.8; M4 PAM: -7.8; CHRM4 antagonist: 27.8*; M5 antag: 18.9; M5 ag: -2.8; CHRM4 agonist: 8.2

Results for O=[N+]([O-])c1ccc(-c2cccnc2)cc1 ?
M5 PAM: 18.3*; M4 PAM: 1.4; CHRM4 antagonist: 2.9; M5 antag: 4.5; M5 ag: 2.2; CHRM4 agonist: 0.6

Results for OCC[C@@H]1C[C@H](O)[C@@H](O)[C@]2(CCCc3ccccc3O2)O1 ?
M5 PAM: 4.4; M4 PAM: 4.6; CHRM4 antagonist: -2.1; M5 antag: 8.4; M5 ag: 2.5; CHRM4 agonist: 1.3

What do the screens show for `CCOC(=O)C1CCCN(S(=O)(=O)c2ccc(S(=O)(=O)N(CC)CC)cc2)C1` (stereo unspecified)?
M5 PAM: -27.7; M4 PAM: -20.3; CHRM4 antagonist: 12.1; M5 antag: 33.0*; M5 ag: -2.3; CHRM4 agonist: 13.6

What do the screens show for `COCCNc1nc(NCc2ccccc2)nc2ccsc12`?
M5 PAM: -22.3; M4 PAM: -14.9; CHRM4 antagonist: 99.7*; M5 antag: 96.9*; M5 ag: 82.1*; CHRM4 agonist: 142.4*

Results for CCS(=O)c1ccccc1C(=O)OCC(=O)Nc1cccc(S(=O)(=O)N2CCCCC2)c1 (stereo unspecified) ?
M5 PAM: -16.7; M4 PAM: -2.5; CHRM4 antagonist: 4.9; M5 antag: 9.6; M5 ag: 5.5; CHRM4 agonist: 14.9

Results for Cn1nnnc1SCC(=O)Nc1ccccc1[N+](=O)[O-] ?
M5 PAM: 2.5; M4 PAM: 5.1; CHRM4 antagonist: -7.8; M5 antag: -3.9; M5 ag: -4.2; CHRM4 agonist: 0.9

How did Cc1ccc(NS(=O)(=O)c2ccc(OCC(=O)NCc3cccnc3)cc2)cc1 do in these assays?
M5 PAM: -2.9; M4 PAM: 15.0; CHRM4 antagonist: 1.8; M5 antag: -2.6; M5 ag: -1.9; CHRM4 agonist: 1.8

How did CC(=O)Nc1ccc(/C(C)=N/Nc2nc(N3CCOCC3)nc(N3CCOCC3)n2)cc1 do in these assays?
M5 PAM: -9.5; M4 PAM: -2.1; CHRM4 antagonist: 5.5; M5 antag: 11.6; M5 ag: -1.2; CHRM4 agonist: 1.0

Results for CCCN1C(=O)/C(=C/c2c(N3CCNC(=O)C3CC(=O)OCC)nc3c(C)cccn3c2=O)SC1=S (stereo unspecified) ?
M5 PAM: -23.8; M4 PAM: -10.4; CHRM4 antagonist: 13.0; M5 antag: 22.4; M5 ag: 25.5*; CHRM4 agonist: 12.1

What do the screens show for `CC1=C(C(=O)NCc2ccco2)C2(CCC(C)CC2)OC1=O` (stereo unspecified)?
M5 PAM: 1.2; M4 PAM: 1.1; CHRM4 antagonist: -10.8; M5 antag: -4.3; M5 ag: 2.1; CHRM4 agonist: 0.9

Results for CCCn1c(SCC(=O)NNC(=O)c2ccc(OC)cc2)nnc1C(C)C ?
M5 PAM: 4.4; M4 PAM: -5.8; CHRM4 antagonist: -6.1; M5 antag: 3.1; M5 ag: 1.1; CHRM4 agonist: 0.4

Results for CCCCn1c(N)c(N(CC)C(=O)C2CCN(C(=O)c3ccccc3C)CC2)c(=O)[nH]c1=O ?
M5 PAM: -1.1; M4 PAM: 5.7; CHRM4 antagonist: -7.3; M5 antag: 2.8; M5 ag: 0.8; CHRM4 agonist: 0.5

How did Cc1ccc(S(=O)(=O)N(CC(=O)Nc2ccccc2)C(=O)N2CCN(C)CC2)cc1 do in these assays?
M5 PAM: 3.1; M4 PAM: 19.7*; CHRM4 antagonist: 1.0; M5 antag: 1.6; M5 ag: 0.5; CHRM4 agonist: -0.1

How did O=S(=O)(c1ccc2c(c1)CCCC2)N1CCNCC1 do in these assays?
M5 PAM: 8.6; M4 PAM: 4.7; CHRM4 antagonist: 1.5; M5 antag: -4.1; M5 ag: -0.4; CHRM4 agonist: 0.7

How did O=C(NC(=S)N1CC=CCC1)c1ccccc1 do in these assays?
M5 PAM: 1.1; M4 PAM: 7.6; CHRM4 antagonist: -0.6; M5 antag: -0.1; M5 ag: 0.9; CHRM4 agonist: 0.8

Results for N#CCN(C(=O)CSc1nnc(C2CC2)n1C1CC1)c1ccccc1 ?
M5 PAM: -0.5; M4 PAM: 5.2; CHRM4 antagonist: -9.3; M5 antag: -3.8; M5 ag: -0.2; CHRM4 agonist: 0.9

Results for CC1CCN(c2c(NCC3CCC(C(=O)NC4CCCCCC4)CC3)c(=O)c2=O)CC1 (stereo unspecified) ?
M5 PAM: 1.8; M4 PAM: 15.3; CHRM4 antagonist: 30.7*; M5 antag: -1.5; M5 ag: 0.1; CHRM4 agonist: 0.6

How did COc1cc(CNCCc2c[nH]c3ccccc23)ccc1OCc1ccc(F)cc1 do in these assays?
M5 PAM: -4.5; M4 PAM: -1.5; CHRM4 antagonist: 47.0*; M5 antag: 11.9; M5 ag: 7.2; CHRM4 agonist: 47.3*

How did COc1ccc(/C(O)=C2/C(=O)C(=O)N(CCCN3CCOCC3)C2c2ccc(OC)cc2)cc1 (stereo unspecified) do in these assays?
M5 PAM: -10.6; M4 PAM: -7.7; CHRM4 antagonist: 3.9; M5 antag: 32.5*; M5 ag: -5.5; CHRM4 agonist: 0.1

How did CC1=NN(c2ccccc2)C(=O)/C1=C\C=C1\N(C)c2ccccc2C1(C)C do in these assays?
M5 PAM: -6.9; M4 PAM: 1.6; CHRM4 antagonist: 4.1; M5 antag: 11.6; M5 ag: 16.7; CHRM4 agonist: 9.7

Results for O=C(Nc1ccccc1-c1nc2ccccc2[nH]1)c1ccc(N2C(=O)CCC2=O)cc1 ?
M5 PAM: -14.2; M4 PAM: -4.3; CHRM4 antagonist: 5.0; M5 antag: 27.2*; M5 ag: 2.0; CHRM4 agonist: 5.8

What do the screens show for `CCC(Sc1nc(N)cc(=O)[nH]1)C(=O)Nc1cc(C)on1` (stereo unspecified)?
M5 PAM: 12.7; M4 PAM: 25.8*; CHRM4 antagonist: -14.2; M5 antag: 1.0; M5 ag: -2.4; CHRM4 agonist: 2.2

What do the screens show for `CN1CCN(C(c2ccccc2)c2ccc(Cl)cc2)CC1` (stereo unspecified)?
M5 PAM: -19.0; M4 PAM: -17.2; CHRM4 antagonist: 24.0; M5 antag: 21.0; M5 ag: -0.3; CHRM4 agonist: 4.6

How did Cn1c(N)c(C(=O)/C=C/c2ccccc2)c(=O)[nH]c1=O do in these assays?
M5 PAM: -18.8; M4 PAM: -0.1; CHRM4 antagonist: -4.4; M5 antag: 46.8*; M5 ag: -7.5; CHRM4 agonist: 0.3
